# Compound activity deposited in PubChem by Johns Hopkins Ion Channel Center.
# Compounds with a hit are over-represented: about 3.8% of the library has one in this group of screens.
# KCNK9 block: human KCNK9 channel inhibition. HEK293 KCNK9, FluxOR thallium flux fluorescence; hits give low values. B-score at 10 µM. AID 488922. 310,000 tested, 1.2% active. Q9NPC2;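 active = ratio B-score over 3 SD below the library mean, with starting fluorescence within 5 SD of its mean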;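 also: negative B-score means less thallium flux so channel inhibition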
# Target sequence (Q9NPC2 whole entry, looked up): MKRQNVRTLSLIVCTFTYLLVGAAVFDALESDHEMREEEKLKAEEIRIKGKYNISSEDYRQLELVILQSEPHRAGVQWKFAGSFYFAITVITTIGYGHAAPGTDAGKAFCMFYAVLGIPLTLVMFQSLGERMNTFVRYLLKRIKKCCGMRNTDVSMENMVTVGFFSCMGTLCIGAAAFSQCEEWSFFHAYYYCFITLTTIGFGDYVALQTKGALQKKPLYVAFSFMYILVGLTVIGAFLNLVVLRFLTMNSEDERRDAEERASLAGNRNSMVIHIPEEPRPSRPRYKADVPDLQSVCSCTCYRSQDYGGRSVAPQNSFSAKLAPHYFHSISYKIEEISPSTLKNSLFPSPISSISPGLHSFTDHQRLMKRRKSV
# hERG protect: hERG (human) protection from proarrhythmic block; 310,000 tested, 0.51% active; activation (rescue from dofetilide block), less the hit threshold, % at 10 µM; CHO-hERG, FluxOR thallium flux, dofetilide IC70 present; Q12809; AID 1511;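 active = activation above the mean of controls blocked by dofetilide plus 5 SD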;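 also: thallium influx through hERG after potassium depolarization seen as dye fluorescence rise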
# KCNK3 inh: human KCNK3 channel inhibition, primary screen; O14649; CHO-KCNK3 thallium flux, FluxOR fluorescence; hits give low values; B-score at 10 µM; 340,000 tested, 0.84% active;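 active = B-score under library mean minus 4 SD, starting fluorescence ratio at most library mean plus 5 SD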;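 also: more negative B-score means stronger inhibition of thallium flux through KCNK3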
# KCNQ1 block: blocks the human KCNQ1 potassium channel | P51787 | CHO-K1 KCNQ1, FluxOR thallium flux fluorescence; hits give high values | B-score at 10 µM | 310,000 tested, 1.3% active | AID 2642;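 active = compounds whose thallium flux B-score, printed positive for inhibition, exceeds three library SD while starting fluorescence stays within three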;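 also: channel opened by potassium depolarization with thallium stimulus after 20 min compound exposure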
# KCNQ1 pot: potentiates or activates the human KCNQ1 potassium channel | 310,000 tested, 0.35% active | B-score at 10 µM | AID 2648 | P51787 | CHO-K1 KCNQ1, thallium flux FluxOR fluorescence; hits give high values;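 active = fluorescence ratio B-score, a plate-corrected score, at least three library SD, with initial intensity B-score within 5 SD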
#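 assay system = CHO-K1 cells stably expressing KCNQ1 | medium = assay buffer, equal DMSO in all wells | timing = 37 °C overnight plating, 90-min dark dye load, 20-min compound pretreatment | measured by = kinetic FluxOR thallium fluorescence, 10-s 1-Hz baseline, 110-s post-stimulus read | measure = fluorescence change relative to baseline, converted to B score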
# Kir21 block: Kir2.1 (mouse) channel inhibition. P35561. HEK293-Kir2.1, FluxOR thallium flux fluorescence; hits give low values. B-score at 10 µM. 310,000 tested, 0.85% active. AID 1672;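 active = fluorescence ratio B-score at or below minus 3 SD of library scores, with starting-brightness B-score within 2 SD, cut at about -4.2 in these data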;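 also: channel flux triggered by added potassium and thallium sulfate stimulus; B-score of peak minus minimum fluorescence over baseline after thallium stimulus; more negative B-score means stronger Kir2.1 block with less thallium influx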
# The depositor's hits bear a star; i = inactive; nt = not tested or not shown.
SMILES,KCNK9 block,hERG protect,KCNK3 inh,KCNQ1 block,KCNQ1 pot,Kir21 block
CCc1ccc(/C=C/C(=O)C2C(=O)c3ccccc3C2=O)cc1,i,27.6*,i,i,28*,-1.1
O=C(O)c1ccc(NC(=O)c2ccccc2NC(=O)c2cccc(F)c2)cc1,i,-2.6,i,i,i,0.66
CC1CCCC(NC(=O)CNC(=S)N(Cc2ccccc2)Cc2cccs2)C1C (stereo not given),i,-10.1,i,9*,i,0.22
COc1ccc(/C=N/NC(=O)c2ccn[nH]2)cc1COc1ccc([N+](=O)[O-])c(C)c1,i,-7.9,i,6*,i,-1.29
COc1ccc(NC(=S)NC(NC(=O)c2cccc3ccccc23)C(Cl)(Cl)Cl)c([N+](=O)[O-])c1 (stereo not given),-6.91*,-2.2,i,i,i,0.17
Cc1cc([N+](=O)[O-])ccc1NC(=S)NC(=O)C(c1ccccc1)c1ccccc1,i,-7.7,i,7*,i,1.67
Cc1ccc(S(=O)(=O)N2CCCCC2)cc1NC(=O)COC(=O)CN1C(=O)NC2(CC(C)CC(C)(C)C2)C1=O (stereo not given),nt,nt,i,nt,nt,nt
COc1cccc(-c2nc(N3CCCCC3C)c3ccccc3n2)c1O (stereo not given),i,-9.9,i,8*,i,-0.09
Cc1ccc(C(=O)c2cc([N+](=O)[O-])ccc2N2CCCCC2)cc1,-7.42*,-11.8,i,i,i,1.66
C=CCOC(=O)/C(=C\c1cccc2ccccc12)NC(=O)c1ccccc1,i,-6.4,i,i,i,1.08
Cc1ccc(C2(C)NC(=O)N(CC(=O)NCCN3C(=O)S/C(=C\c4cccnc4)C3=O)C2=O)cc1 (stereo not given),nt,nt,i,nt,nt,nt
COCCCNc1nc(CC(C)C)nc2c1nnn2Cc1ccccc1,i,-5.2,i,i,i,0.04
Cc1cc(C)nc(NC(=O)c2cc(-c3ccc(C)s3)nc3ccccc23)c1,i,-4.6,i,6*,i,2.5
C/C(=N\NC(=O)CC1N=C(Cc2ccccc2)NNC1=O)c1ccncc1 (stereo not given),i,-5.9,i,i,i,0.46
Cc1ccc(C2SCCN2C(=O)c2ccc([N+](=O)[O-])cc2)cc1 (stereo not given),i,-11.0,i,i,i,-6.53*
Cc1ccsc1C1C(C#N)=C(N)N(N(C)C)C2=C1C(=O)CCC2 (stereo not given),i,7.9*,i,i,i,0.85
OCC1OC2C(NC(=S)N2c2ccccc2)C(O)C1O (stereo not given),nt,nt,i,nt,nt,nt
Cc1ccccc1-c1cc(C(=O)Nc2sc(C(=O)OC(C)C)c(C)c2C#N)c2ccccc2n1,i,-7.0,i,10*,i,-1.21
COc1ccc(-c2cc(C(=O)OCC(=O)NC(C)C)c3ccccc3n2)cc1,i,-5.1,i,i,i,-4.36*
Cc1cc2nc(-c3ccc(SCc4ccccc4C#N)nc3)[nH]c2cc1C,i,-0.5,i,7*,i,-0.95
O=[N+]([O-])c1cc(S(=O)(=O)Nc2ccccc2)ccc1NCc1ccccc1,-6.57*,-4.2,i,i,i,1.48
Cc1ccc(S(=O)(=O)Nc2ccc3cc([N+](=O)[O-])ccc3c2[N+](=O)[O-])cc1,nt,nt,i,nt,nt,nt
CN1CCN(CC(=O)N2c3ccccc3C(C)(c3ccccc3)CC2(C)C)CC1 (stereo not given),i,-6.6,i,i,i,-6.19*
Cc1ccc(OC(C)C(=O)Nc2ccccc2C(=O)NCc2cccnc2)cc1C (stereo not given),i,-24.1,i,6*,i,-2.35
O=C(N/N=C/c1ccc2cccc(OCc3ccccc3)c2n1)c1ccc(Br)cc1,i,11.4*,i,i,i,2.81
SMILES,KCNK9 block,hERG protect,KCNK3 inh,KCNQ1 block,KCNQ1 pot,Kir21 block
Cc1ccc(S(=O)(=O)N2CCCCC2)cc1NC(=O)c1cc2ccccc2o1,nt,nt,-9.02*,nt,nt,nt
CCCC(=O)N(Cc1cc(=O)[nH]c2ccccc12)c1ccccc1C,i,-9.8,i,i,i,0.01
COc1ccccc1NC(=O)C(C)OC(=O)COc1cccc2c1OC(C)(C)C2 (stereo not given),i,-16.4,i,i,i,-4.61*
CC1CCc2cc(F)ccc2N1S(=O)(=O)c1ccc(F)cc1 (stereo not given),i,3.5,i,i,i,-4.27*
Cc1nc2cc(-c3cccc(F)c3)nn2c(C)c1CCC(=O)NC(C)CCc1ccco1 (stereo not given),i,-4.3,i,i,i,2.29
C[C@H](CO)N1C[C@H](C)[C@@H](CN(C)C(=O)Nc2ccc(C(F)(F)F)cc2)Oc2ccc(NS(=O)(=O)c3ccccc3)cc2C1=O,nt,nt,i,nt,nt,nt
Cc1ccsc1C(=O)Nc1n[nH]c(C(F)(F)F)n1,i,-10.6,i,i,i,0.04
C=C(C)CCC(C)N1CCC(n2nccc2NC(=O)CCOc2ccccc2)CC1 (stereo not given),i,-7.4,i,i,i,-1.69
NC(=NCCc1ccccc1)c1cccc([N+](=O)[O-])c1,i,-6.8,i,7*,i,1.48
COc1ccccc1NC(=O)C(C)OC(=O)CCCOc1ccccc1 (stereo not given),i,-6.1,i,i,i,-4.82*
CCC(=O)Nc1ccc(N2CCCCC2)c(C(=O)Nc2ccc(OC)cc2)c1,i,-11.1,i,i,i,1.36
Cc1ccccc1N1CCN(Cc2cccc(C(=O)O)c2)CC1,i,-5.7,i,i,i,-0.44
CC1(C)Oc2c(ccc(O)c2CN2CCOCC2)C2=C1CCCC2,nt,nt,i,nt,nt,nt
COc1ccc(CC(=O)Nc2nc(-c3cc(OC)ccc3OC)cs2)cc1,i,-10.1,i,i,i,-0.29
c1csc(-c2nc3ccccn3c2NC2CCCCC2)c1,i,-7.5,i,i,i,-0.75
Cn1nc(C(F)(F)F)c2cc(C(=O)Nc3ccc(F)cc3F)sc21,-7.24*,-4.5,i,i,i,0.75
C[C@H](CO)N1C[C@H](C)[C@@H](CN(C)S(=O)(=O)c2cn(C)cn2)Oc2ccc(NC(=O)NC3CCCCC3)cc2C1=O,nt,nt,i,nt,nt,nt
Clc1cc(Br)ccc1OCCOCCOc1cccc2cccnc12,i,-1.8,i,i,i,-0.73
Cc1ccc(S(=O)(=O)NCCN2CCOCC2)s1,i,-5.9,i,i,i,0.54
CC(=O)c1c(C)[nH]c(C(=O)Nc2cccc(C(F)(F)F)c2)c1C,i,-9.1,i,i,7*,2.09
COc1ccccc1CNCc1ccc(C)cc1,i,-6.3,i,i,i,-1.71
CCOC(=O)N/N=C/c1c(C)nn(-c2cccc(C(F)(F)F)c2)c1Cl,i,-4.3,i,i,i,1.04
